# In ChEMBL document CHEMBL4004800, “Thiol-Based Probe for Electrophilic Natural Products Reveals That Most of the Ammosamides Are Artifacts” (J Nat Prod, 2017):
# Activity calls are given as the source filed them. The calls are words filed in the database; no cut-off is given here.
# Key:
# [1] = tested on: HCC44; assay: Cytotoxicity against human HCC44 cells; type: functional, cell-based
# [2] = tested on: HCT-116; assay: Cytotoxicity against human HCT116 cells assessed as growth inhibition by MTS assay; type: functional, cell-based
# How it was run: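 HCT-116 colorectal cells, cultured as in earlier work, were tested by colorimetric MTS assay. Compounds were supplied in DMSO from a 10 mg mL⁻¹ stock. IC50 came from a four-parameter sigmoidal fit, and values are averages of three measurements. Controls were DMSO (negative) and etoposide (positive, 4 mg mL⁻¹ stock in DMSO).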
# [3] = tested on: HCT-116; assay: Cytotoxicity against human HCT116 cells assessed as growth inhibition at 78.125 ug/ml by MTS assay relative to control; type: functional; settings: read-out: GI
# [4] = Drug metabolism assessed as compound formation from ammosamide C; type: physicochemical
# How it was run: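 Ammosamide C TFA salt kept at rt in seawater-based A1 medium pH 10.0 (1.0 mg/500 μL; pH 6.8 control), PBS pH 10 (2.0 mg/1.0 mL), saturated NaHCO₃ pH 8.1 (2.0 mg/1.0 mL), or PBS pH 10 with 7 equiv L-cysteine. Products followed over days by analytical C18 ELSD-UV/vis-HPLC (1–60% CH₃CN, 0.1% formic acid), plus LC-HRMS for the buffer reactions.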
# [5] = tested on: Escherichia coli; assay: Antibacterial activity against Escherichia coli MG1655 at 10 ug after 48 hrs by disk diffusion method; type: functional; settings: K-12 substr. MG1655
# How it was run: (§1)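 Kirby–Bauer disk diffusion on LB agar swabbed with inocula from 24 h LB (pH 7.0) precultures grown at rt, 200 rpm. Each 6 mm paper disc carried 10 μg compound, applied as […] in MeOH and dried before placement. Controls were MeOH (10 μL) as negative and ciprofloxacin 5 μg as positive. Plates were incubated 48 h.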
# [6] = tested on: Bacillus oceanisediminis; assay: Antibacterial activity against Bacillus oceanisediminis CNY-977 at 10 ug after 48 hrs by disk diffusion method; type: functional; how it was run: as §1
# [7] = Stability of the compound in culture medium
# [8] = Drug metabolism assessed as half life for ammosamide B formation; type: physicochemical
# [9] = Homo sapiens, HCT-116, read-out: IC50
Structure (SMILES),"IC50 [2, 9]",IC50 ([2]; hct-116),inhibition of growth at 78.125 µg/mL [3],Activity [5],further results
CCCCCC/N=C1\c2cc(C(N)=O)nc3c(N)c(Cl)c(N)c(c23)N1C,–,–,–,–,IC50 [1]: 500 nM
CCCNC1=[N+](C)c2c(N)c(Cl)c(N)c3nc(C(N)=O)cc1c23,6.8 µM,–,–,–,–
CNC(=O)c1cc(C(N)=O)nc2c1C(=O)C(=O)C(Cl)=C2N,–,Not Active,97%,–,–
CN1C(=O)c2cc(C(N)=O)nc3c(N)c(Cl)c(N)c1c23 [AMMOSAMIDE B],29 µM,–,–,Active,Drug metabolism [4]: Metabolite_Detected
CC(=O)NCCSC1=[N+](C)c2c(N)c(Cl)c(N)c3nc(C(N)=O)cc1c23,–,Not Active,26%,–,–
CC(C)/N=C1\c2cc(C(N)=O)nc3c(N)c(Cl)c(N)c(c23)N1C,–,–,–,–,IC50 [1]: 1100 nM
CN1C(=S)c2cc(C(N)=O)nc3c(N)c(Cl)c(N)c1c23,–,Not Active,19%,Active,–
C[N+]1=Cc2cc(C(N)=O)nc3c(N)c(Cl)c(N)c1c23,5.5 µM,–,–,Active,Activity [6]: Active; Stability [7]: Stable; t1/2 [8]: 10 days
COc1cc([C@@H]2c3cc4c(cc3[C@@H](O[C@@H]3O[C@@H]5CO[C@@H](C)O[C@H]5[C@H](O)[C@H]3O)[C@H]3COC(=O)[C@H]23)OCO4)cc(OC)c1O [ETOPOSIDE],0.49 to 4.9 µM,–,–,–,–
CN1/C(=N/c2ccc(Cl)cc2)c2cc(C(N)=O)nc3c(N)c(Cl)c(N)c1c23,39 µM,–,–,–,–
